Reference: ChEMBL document CHEMBL1144522, “Novel C2-C3' N-peptide linked macrocyclic taxoids. Part 2: synthesis and biological activities of docetaxel analogues with a peptide side chain at C2 and their macrocyclic derivatives” (Bioorg Med Chem, 2007)
pIC50: −log10 of the molar value. Active and inactive are the calls of the source. The calls are words filed in the database; no cut-off is given here. *1 amine or outer side, *2 acyl side, *3 side chain or, on linkers, in order; H or OH if unused. Where a SMILES comes first, the peptide text is derived from it. Bridges are numbered along the chain shown (N, C = ends). [ ]: non-standard residue; d: D form. The star is where a group is joined. ξ: configuration not given here. X1 = CC(=O)O[C@@]12COC1C[C@H](O)[C@@]1(C)C(=O)[C@H](O)C3=C(C)[C@@H](OC(=O)[C@H](O)[C@@H](NC(=O)[*:1])c4ccccc4)C[C@@](O)([C@@H](O[*:2])C21)C3(C)C; ξD = NC(CC(=O)O)C(=O)O; OtBu = CC(C)(C)O*

Tests used:
Tubulin (Homo sapiens) = Tubulin (Homo sapiens) (UniProt P68371+Q9H4B7+P0DPH7+P68366+Q13509+Q71U36+P04350+Q3ZCM7+P07437+P68363+Q9BQE3+Q6PEY2+Q13885+Q9BVA1+Q9BUF5); assay: (§1) Tubulin interaction assessed as inhibition of cold-induced microtubule disassembly; type: protein-complex assay
Outline: (§2)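 Microtubular protein was purified from mammalian brain. The assay followed the rate of microtubule disassembly. IC50 is the concentration that inhibits that rate by 50%. Run by an established literature protocol.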

KB = assay: Cytotoxicity against human KB cells after 72 hrs; type: cell-based; conditions: for Activity: human, kb; for pIC50: Homo sapiens, KB
Outline: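 Cell proliferation measured after 72 h incubation with compound. IC50 is the drug concentration that inhibits proliferation by 50%. Run by an established literature protocol.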

Tubulin = assay: as §1; type: protein-complex assay, Homo sapiens; outline: as §2

Activity (Tubulin (Homo sapiens))	pIC50 (Tubulin)	SMILES	Activity (KB)	pIC50 (KB)
inactive	–	CC(=O)O[C@@]12COC1C[C@H](O)[C@@]1(C)C(=O)[C@H](O)C3=C(C)[C@@H](OC(=O)[C@H](O)[C@@H](NC(=O)OC(C)(C)C)c4ccccc4)C[C@@](O)([C@@H](OC(=O)[C@@H](NC(=O)[C@@H]4CCCN4C(=O)CNC(=O)CN)C(C)C)C21)C3(C)C (some centres undefined)	Not Active	–
–	6.30	CC(=O)O[C@@]12COC1C[C@H](O)[C@@]1(C)C(=O)[C@H](O)C3=C(C)[C@@H](OC(=O)C(O)[C@@H](NC(=O)N[C@H](C(=O)N4CCC[C@H]4C(=O)NCC(=O)NCC(=O)OCc4ccccc4)C(C)C)c4ccccc4)C[C@@](O)([C@@H](OC(=O)c4cccc([N+](=O)[O-])c4)C21)C3(C)C (some centres undefined)	–	< 5.00
–	–	CC(=O)O[C@@]12COC1C[C@H](O)[C@@]1(C)C(=O)[C@H](O)C3=C(C)[C@@H]4C[C@@](O)([C@@H](OC(=O)c5cccc(c5)NC(=O)CNC(=O)CNC(=O)[C@@H]5CCCN5C(=O)[C@H](C(C)C)NC(=O)N[C@@H](c5ccccc5)[C@@H](O)C(=O)O4)C21)C3(C)C (some centres undefined)	Non-toxic	–
–	6.00	CC(=O)O[C@@]12COC1C[C@H](O)[C@@]1(C)C(=O)[C@H](O)C3=C(C)[C@@H](OC(=O)[C@H](O)[C@@H](NC(=O)NCC(=O)N[C@@H](CO)C(=O)N[C@@H](Cc4ccc(O)cc4)C(=O)O)c4ccccc4)C[C@@](O)([C@@H](OCc4ccccc4)C21)C3(C)C (some centres undefined)	–	5.98
inactive	–	CC(=O)O[C@@]12COC1C[C@H](O)[C@@]1(C)C(=O)[C@H](O)C3=C(C)[C@@H](OC(=O)[C@H](O)[C@@H](NC(=O)OC(C)(C)C)c4ccccc4)C[C@@](O)([C@@H](OC(=O)CNC(=O)CN)C21)C3(C)C (some centres undefined)	Not Active	–
–	6.22	CC(=O)O[C@@]12COC1C[C@H](O)[C@@]1(C)C(=O)[C@H](O)C3=C(C)[C@@H](OC(=O)C(O)C(NC(=O)N[C@H](C(=O)N4CCC[C@H]4C(=O)NCC(=O)O)C(C)C)c4ccccc4)C[C@@](O)([C@@H](OCc4ccccc4)C21)C3(C)C (some centres undefined)	–	< 5.00
–	6.00	CC(=O)O[C@@]12COC1C[C@H](O)[C@@]1(C)C(=O)[C@H](O)C3=C(C)[C@@H](OC(=O)C(O)[C@@H](NC(=O)N[C@H](C(=O)N4CCC[C@H]4C(=O)NCC(=O)NCC(=O)O)C(C)C)c4ccccc4)C[C@@](O)([C@@H](OC(=O)c4cccc(N)c4)C21)C3(C)C (some centres undefined)	–	< 5.00
–	4.29	CC(=O)O[C@@]12COC1C[C@H](O)[C@@]1(C)C(=O)[C@H](O)C3=C(C)[C@@H](OC(=O)[C@H](O)[C@@H](NC(=O)OC(C)(C)C)c4ccccc4)C[C@@](O)([C@@H](OC(=O)CN)C21)C3(C)C (some centres undefined)	–	< 5.00
–	5.59	COC(=O)[C@@H](CCSC)NC(=O)[C@H](Cc1ccccc1)NC(=O)[C@@H](NC(=O)N[C@@H](c1ccccc1)[C@@H](O)C(=O)O[C@H]1C[C@@]2(O)[C@@H](OCc3ccccc3)C3[C@]4(OC(C)=O)COC4C[C@H](O)[C@@]3(C)C(=O)[C@H](O)C(=C1C)C2(C)C)C(C)C (some centres undefined)	–	–
inactive	–	CC(=O)O[C@@]12COC1C[C@H](O)[C@@]1(C)C(=O)[C@H](O)C3=C(C)[C@@H](OC(=O)[C@H](O)[C@@H](NC(=O)OC(C)(C)C)c4ccccc4)C[C@@](O)([C@@H](OC(=O)[C@@H]4CCCN4C(=O)CNC(=O)CN)C21)C3(C)C (some centres undefined)	Not Active	–
–	6.30	CC(=O)O[C@@]12CO[C@@H]1C[C@H](O)[C@@]1(C)C(=O)[C@H](O)C3=C(C)[C@@H](OC(=O)[C@H](O)[C@@H](NC(=O)OC(C)(C)C)c4ccccc4)C[C@@](O)([C@@H](OC(=O)c4ccccc4)[C@H]21)C3(C)C [DOCETAXEL]	–	10.00
–	6.10	CC(=O)O[C@@]12COC1C[C@H](O)[C@@]1(C)C(=O)[C@H](O)C3=C(C)[C@@H](OC(=O)[C@H](O)[C@@H](NC(=O)N[C@H](C(=O)OCc4ccccc4)C(C)C)c4ccccc4)C[C@@](O)([C@@H](OCc4ccccc4)C21)C3(C)C (some centres undefined)	–	8.40
–	–	CC(=O)O[C@@]12COC1C[C@H](O)[C@@]1(C)C(=O)[C@H](O)C3=C(C)[C@@H]4C[C@@](O)([C@@H](OC(=O)CNC(=O)C(CC(=O)OC(C)(C)C)NC(=O)CNC(=O)CNC(=O)[C@@H]5CCCN5C(=O)[C@H](C(C)C)NC(=O)N[C@@H](c5ccccc5)[C@@H](O)C(=O)O4)C21)C3(C)C (some centres undefined) (VPGG[ξD](OtBu)G; linker N-C via X1)	Non-toxic	–
–	–	CC(=O)O[C@@]12COC1C[C@H](O)[C@@]1(C)C(=O)[C@H](O)C3=C(C)[C@@H]4C[C@@](O)([C@@H](OC(=O)CNC(=O)CNC(=O)[C@@H]5CCCN5C(=O)[C@H](C(C)C)NC(=O)N[C@@H](c5ccccc5)[C@@H](O)C(=O)O4)C21)C3(C)C (some centres undefined)	Non-toxic	–
–	–	COC(=O)[C@H](CCSC)NC(=O)[C@H](Cc1ccccc1)NC(=O)[C@@H](NC(=O)N[C@@H](c1ccccc1)[C@@H](O)C(=O)O[C@H]1C[C@@]2(O)[C@@H](OCc3ccccc3)C3[C@]4(OC(C)=O)COC4C[C@H](O)[C@@]3(C)C(=O)[C@H](O)C(=C1C)C2(C)C)C(C)C (some centres undefined)	–	5.96
inactive	–	CC(=O)O[C@@]12COC1C[C@H](O)[C@@]1(C)C(=O)[C@H](O)C3=C(C)[C@@H](OC(=O)[C@H](O)[C@@H](NC(=O)NCC(=O)N[C@@H](COCc4ccccc4)C(=O)N[C@@H](Cc4ccc(OCc5ccccc5)cc4)C(=O)OCc4ccccc4)c4ccccc4)C[C@@](O)([C@@H](OCc4ccccc4)C21)C3(C)C (some centres undefined)	–	7.05

SMILES	Activity (Tubulin (Homo sapiens))	pIC50 (Tubulin)	Activity (KB)	pIC50 (KB)
CC(=O)O[C@@]12COC1C[C@H](O)[C@@]1(C)C(=O)[C@H](O)C3=C(C)[C@@H](OC(=O)[C@H](O)[C@@H](NC(=O)OC(C)(C)C)c4ccccc4)C[C@@](O)([C@@H](OC(=O)CNC(=O)Oc4ccccc4)C21)C3(C)C (some centres undefined)	inactive	–	–	7.05
